For one compound, IC50, Activity and IC90 results are on record in ChEMBL document CHEMBL4699407, “Isoquinoline thiosemicarbazone displays potent anticancer activity with in vivo efficacy against aggressive leukemias” (RSC Med Chem, 2020).

Molecules are shown by their SMILES. Activity calls are given as the source filed them. The rule behind the calls is not given here.

One may read the IC50 as the midpoint of a concentration-inhibition curve. A word on the IC90: it is the concentration needed for an effect of 90%.

The subject of one assay is Panc203. The experiment in a line: Cytotoxicity against human Panc203 cells assessed as reduction in cell viability in presence of Cu2+ incubated for 72 hrs by cell titer-glo luminescent cell viability assay. The assay is classed as functional, cell-based. Conditions: Panc203, 72 h. In a few lines:
(§1)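 Cells were grown in DMEM or RPMI with 10% FBS, without antibiotics, at 37 °C, 20% O2, 5% CO2. Adherent lines were seeded at 500 cells/well. Serially diluted compound was given with 20 μM Cu(II) (CuCl2) for 72 h; leukemia models received pre-formed 1:1 copper complex. ATP was read by CellTiter-Glo luminescence. IC50 is relative to DMSO-treated cells.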
(ATP-based viability assays read luminescence as a measure of living cells.)

The test system of assay [1] is MIA PaCa-2. The experiment in a line: Cytotoxicity against human MIA PaCa2 cells assessed as reduction in cell viability at 25 nM in presence of Cu2+ and BCPS incubated for 24 hrs by trypan blue assay. The assay is classed as functional, cell-based. In a few lines:
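MIAPACA2 cells were given 25 nM compound plus 20 μM Cu(II) for 24 h, with or without the membrane-impermeable copper chelator bathocuproine disulfonate (300 μM). Viable cells were measured by trypan blue exclusion on a Vi-Cell counter.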

Assay [2] relates to MIA PaCa-2. Put plainly: Induction of apoptosis in human MIA PaCa-2 cells assessed as increase in necrotic cells at 25 nM in presence of Cu2+ and ATRi incubated for 72 hrs by annexin V and propidium iodide staining based flow cytometry analysis relative to control. It counts as functional. In short, it runs like this: (§2)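 Cells given 25 nM compound with or without 20 μM Cu(II) and/or the ATR inhibitor VE-822 at 250 nM for 72 h. Stained with annexin V-FITC and propidium iodide, then analysed on a five-laser flow cytometer to score viable, early apoptotic, late apoptotic and necrotic fractions against vehicle.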
(A flow cytometer gives signals particle by particle.)

The test system of assay [3] is MIA PaCa-2. Put plainly: Induction of apoptosis in human MIA PaCa-2 cells assessed as increase in necrotic cells at 25 nM in presence of Cu2+ incubated for 72 hrs by annexin V and propidium iodide staining based flow cytometry analysis relative to control. It counts as functional. In short, it runs like this: as §2
The test system of assay [4] is MIA PaCa-2. The experiment in a line: Induction of ROS generation in human MIA PaCa-2 cells at 25 nM in presence of Cu2+ incubated for 24 hrs by CM-H2DCFDA staining based flow cytometry analysis. It counts as functional, cell-based. In a few lines:
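Treated with 25 nM compound ± 20 μM Cu(II) for 24 h. Cells loaded with 5 μM CM-H2DCFDA for 30 min, spun at 450g for 4 min, and returned to medium containing compound and/or Cu(II) for 30 min. Then spun, resuspended in PBS and read by flow cytometry as mean fluorescence intensity. Mean ± SD, n = 2, Student t-test.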

Assay [5] relates to MIA PaCa-2. Put plainly: Anti-OXPHOS activity in human MIA PaCa-2 cells assessed as reduction in oxygen consumption rate at 25 nM in presence of Cu2+ incubated for 24 hrs by […]. The assay is classed as functional, cell-based. Particulars: Mitochondria. In a few lines:
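Cellular Mito Stress Test: cells treated 24 h with 25 nM compound plus 20 μM Cu(II), then incubated in unbuffered DMEM with 25 mM glucose, 1 mM pyruvate and 2 mM glutamine. OCR was read on an XF24 analyzer and normalized per μg protein. It was read at baseline and after serial 1 μM oligomycin, 0.75 μM FCCP, and 1 μM rotenone plus myxothiazol.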

A short description of assay [6]: Cytotoxicity against human A13A cells assessed as reduction in cell viability in presence of Cu2+ incubated for 72 hrs by cell titer-glo luminescent cell viability assay. The assay is classed as functional, cell-based. In a few lines:
as §1

For assay [7], the system named is MIA PaCa-2. The experiment in a line: Induction of DNA damage in human MIA PaCa-2 cells assessed as decrease in rGTP level at 25 nM in presence of Cu2+ incubated for 48 hrs by LC-MS/MS analysis. The assay is classed as functional, cell-based. In a few lines:
(§3)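 Cells in DMEM or RPMI with 10% FBS, 37 °C, 5% CO2. Treated with 25 nM compound plus 20 μM Cu(II) for 48 h. Nucleotide pools quantified by LC-MS/MS with multiple reaction monitoring. Cells were in glucose-free DMEM with 10% dialyzed FBS and 11 mM [U-13C6]glucose for 48 h, and glucose-labeled pools were compared. Mean ± SD, n = 3, two-way ANOVA with Bonferroni correction.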

Assay [8] concerns MIA PaCa-2. Put plainly: Induction of DNA damage in human MIA PaCa-2 cells assessed as decrease in dGTP level at 25 nM in presence of Cu2+ incubated for 48 hrs by LC-MS/MS analysis. It counts as functional, cell-based. In short, it runs like this:
as §3

The subject of the next assay is L3.6pl. Put plainly: Cytotoxicity against human L3.6pl cells assessed as reduction in cell viability in presence of Cu2+ incubated for 72 hrs by cell titer-glo luminescent cell viability assay. It counts as functional, cell-based. In a few lines: as §1
Assay [9] can be described thus: Cytotoxicity against human SUIT-2 cells assessed as reduction in cell viability in presence of Cu2+ incubated for 72 hrs by cell titer-glo luminescent cell viability assay. It counts as functional, cell-based. Conditions: SUIT-2, 72 h. In a few lines: as §1
The next assay deals with PANC-1. The experiment in a line: Cytotoxicity against human PANC-1 cells assessed as reduction in cell viability in presence of Cu2+ incubated for 72 hrs by cell titer-glo luminescent cell viability assay. The assay is classed as functional, cell-based. Particulars: PANC-1, 72 h. In a few lines: as §1
The subject of a further assay is 143B. Put plainly: Cytotoxicity against human 143-BTK Rho0 cells assessed as reduction in cell viability at 25 to 100 nM incubated for 48 hrs by trypan blue assay. Conditions: dose nM 25-100, time 48.0 hrs. It counts as functional, cell-based. In short, it runs like this: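 143 BTK parental (WT) and ρ0 cells were exposed to the indicated compound concentrations plus 20 μM Cu(II) for 48 h. Viable cells were counted by trypan blue staining on a Vi-Cell counter. Mean ± SD, n = 2, Student t-test.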

For assay [10], the system named is MIA PaCa-2. Put plainly: Induction of apoptosis in human MIA PaCa-2 cells assessed as increase in caspase 3 cleavage at 10 nM in presence of Cu2+ incubated for 48 hrs by immunoblot assay. It counts as functional, cell-based. In short, it runs like this:
(§4)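 Treated with 10 nM compound plus 20 μM Cu(II). Lysed in RIPA buffer with protease and phosphatase inhibitors, then sonicated and centrifuged at 20 000g, 4 °C. Protein measured by micro BCA, and equal amounts run on bis-tris gels. Primary antibodies in 5% BSA/TBST; HRP-linked anti-rabbit or anti-mouse secondaries at 1:2500. Chemiluminescent detection on film; representative blot.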
For orientation: A western blot detects proteins with antibodies after separation by electrophoresis.

The test system of assay [11] is MIA PaCa-2. The experiment in a line: Cytotoxicity against human MIA PaCa2 cells assessed as reduction in cell viability in presence of Cu2+ incubated for 72 hrs by cell titer-glo luminescent cell viability assay. It counts as functional, cell-based. Particulars: MIA PaCa-2, 72 h. In a few lines: as §1
Assay [12] deals with MIA PaCa-2. Put plainly: Induction of DNA damage in human MIA PaCa-2 cells assessed as decrease in ATP level at 25 nM in presence of Cu2+ incubated for 48 hrs by LC-MS/MS analysis. It counts as functional, cell-based. In a few lines:
(§5)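 MIAPACA2 cells were given 25 nM compound plus 20 μM Cu(II) for 48 h in glucose-free DMEM with 10% dialyzed FBS and 11 mM [U-13C6]glucose. Nucleotide pools were quantified by LC-MS/MS with multiple reaction monitoring. Mean ± SD, n = 3, two-way ANOVA with Bonferroni correction.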

Assay [13] relates to MIA PaCa-2. Put plainly: Induction of DNA damage in human MIA PaCa-2 cells assessed as increase in pH2A.X phosphorylation at 10 nM in presence of Cu2+ incubated for 48 hrs by immunoblot assay. It counts as functional, cell-based. In short, it runs like this: as §4
The test system of assay [14] is MIA PaCa-2. Put plainly: Induction of DNA damage in human MIA PaCa-2 cells assessed as decrease in CTP level at 25 nM in presence of Cu2+ incubated for 48 hrs by LC-MS/MS analysis. It counts as functional, cell-based. In a few lines:
as §5

The subject of assay [15] is MIA PaCa-2. The experiment in a line: Induction of DNA damage in human MIA PaCa-2 cells assessed as decrease in GTP level at 25 nM in presence of Cu2+ incubated for 48 hrs by LC-MS/MS analysis. The assay is classed as functional, cell-based. In a few lines:
as §5

On to `CN(C)C(=S)NN=Cc1nccc2cc(F)ccc12`, for which the IC50 (in the assay with Panc203; in assay [6]; in the assay on L3.6pl; in assay [9]; in the assay on PANC-1) was 1 nM in each case. In addition, the outcome in the assay with MIA PaCa-2 [1], in the assay on 143B, in the assay with MIA PaCa-2 [12], in the assay on MIA PaCa-2 [14] and in the assay on MIA PaCa-2 [15] was inactive. Besides, the Activity amounted to 4.72% with MIA PaCa-2 [2] and 4.86% in the assay with MIA PaCa-2 [3]. Moreover, the result with MIA PaCa-2 [4], with MIA PaCa-2 [5], with MIA PaCa-2 [7], with MIA PaCa-2 [8], in the assay with MIA PaCa-2 [10] and in the assay with MIA PaCa-2 [13] was Active. Moreover, the IC90 in the assay with MIA PaCa-2 [11] was 21.6 nM.
